Assay [1] has as its system Cavia porcellus. Kind of assay: Antagonist activity was determined by the ability to inhibit of LTD4 (leukotriene D4) induced bronchospasm when administered intraduodenally with respect to REV-5901 compound. In kind it is functional. As to conditions: intraduodenal. An outline of the steps: (§1)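 Guinea pig bronchoconstriction induced by LTD4 or by ovalbumin. Antagonist was given intraduodenally 10 min before the agonist. […] Single-dose lines give percent inhibition at the stated id dose.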

Assay [2] concerns Cavia porcellus. Kind of assay: Antagonist activity was determined by the ability to inhibit of LTD4 (leukotriene D4) induced bronchospasm when administered perorally with respect to REV-5901 compound. As to conditions: po. In kind it is functional. An outline of the steps:
(§2)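 Guinea pig bronchoconstriction induced by LTD4 or by ovalbumin. Antagonist was dosed orally to awake animals 120 min before the agonist, which is 95 min before anesthetic. […] Single-dose lines give percent inhibition at the stated oral dose.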

For assay [3], the species on record is Cavia porcellus. Kind of assay: Antagonist activity towards LTD4-induced contraction of isolated guinea pig. In kind it is functional. The gist of the method:
(§3)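 Guinea pig tracheal spirals stretched to near-optimal length and equilibrated 1.5 h, washed every 15 min. Indomethacin (5 μM) was present in all tissues. Cumulative LTD4 dose-response curves were recorded isometrically via force transducers. Paired proximal/distal strips from one animal got solvent control or drug. Values are negative log, mean ± SEM, and were compared by Student's t test.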

Assay [4] has as its system Cavia porcellus. Kind of assay: Antagonist activity was determined by the ability to inhibit of ovalbumin induced bronchospasm when administered intraduodenally with respect to REV-5901 compound. In kind it is functional. Particulars: intraduodenal. An outline of the steps: as §1
Assay [5] has as its system Cavia porcellus. Kind of assay: Relative inhibitory potency against LTD4 (leukotriene D4) induced bronchospasm when administered perorally with respect to REV-5901 compound. It is filed as functional.
For assay [6], the system named is Cavia porcellus. Kind of assay: Relative inhibitory potency against LTD4 (leukotriene D4) induced bronchospasm when administered intraduodenally with respect to REV-5901 compound. In kind it is functional.
The test system of assay [7] is Cavia porcellus. Kind of assay: Antagonist activity was determined by the ability to inhibit of ovalbumin induced bronchospasm when administered perorally with respect to REV-5901 compound. In kind it is functional. Particulars: po. The gist of the method:
as §2

The species entered for assay [8] is Cavia porcellus. Kind of assay: relative potency antagonist on LTD4-induced contraction of isolated guinea pig trachea. It is filed as functional. The gist of the method:
as §3

Assay [9] deals with Cavia porcellus. Kind of assay: Relative inhibitory potency against ovalbumin induced bronchospasm when administered perorally with respect to LY-171,883 compound.

What is called ED50 is the midpoint of the dose-response relation.

Regarding `CCCCCC(O)c1cccc(OCc2ccc3ccccc3n2)c1` (centres undefined) [REV-5901], the ED50 was 51 mg/kg in [1], 52 mg/kg in assay [2], 47 mg/kg in assay [4] and 87 mg/kg in [7]. Also, the pkb in [3] stood at 5.64. For the same compound, the Potency in assay [5] came out at 1.6; in [6], 8.5; in [8], 8; in assay [9] it was 2.3.

The record behind these values is ChEMBL document CHEMBL1123645, “Phenylephrine derivatives as leukotriene D4 antagonists” (J Med Chem, 1987).
